Reference: article PMC13170702 (Nuclear medicine and biology, 2025)

What was measured:
[1] = whole-body PET-MR biodistribution and TIAC determination; type: in vivo, human
Procedure, shortened: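 Tracer 70.3–355 MBq was given as an i.v. bolus; whole-body PET-MR used 6 bed positions. WB1–WB5 ran 0–34 min (1 min/bed), WB6–7 35–60 min (2 min/bed), WB8 80–104 min and WB9 180–214 min (4 min/bed). Voiding and water were allowed in breaks. SUV was read from AMIDE VOIs at early times (<1 h). Decay-corrected %IA per organ VOI over time was fitted by the exponential model (OLINDA/EXM 1.1) for TIACs.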

[2] = organ radiation dose estimates, both OLINDA software versions; type: in vivo, human
Procedure, shortened: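 Per-participant organ doses from OLINDA 1.1 (ICRP-60) and 2.0 (ICRP-103) were pooled by sex as mean ± SD (n = 4 per sex), in mGy/MBq; effective dose in mSv/MBq. Males and females were compared at p < 0.05. Kidney dose per MBq was related to injected activity and benchmarked against FDA 21CFR361 single-study limits (30 mSv whole body; 50 mGy other organs).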

healthy volunteers = assay: first-in-human adverse event monitoring in healthy volunteers; type: in vivo
Procedure, shortened: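 Participants were aged 56–75 (four male, four female). Tracer was given as an i.v. bolus (1–2 min) via a cephalic-vein catheter, supine, before 94 min of PET-MR over three sessions ending at 214 min. Adverse events were watched for continuously during scans, breaks and afterwards. Vital signs and ECG were taken ~60 min post-imaging, then physician/nurse review before discharge and off-site follow-up at 24–48 h. Later events were self-reported.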

[3] = HPLC stability determination of final drug product; type: physicochemical; settings: ambient temperature, shielded container
Procedure, shortened: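 Final product was formulated at 44–463 MBq/mL in USP ethanol (1 mL)/0.5 mg ascorbic acid in 0.9 % sodium chloride, sterile filtered and sealed in a glass vial. It was held at ambient temperature in a shielded container and checked by HPLC after end-of-synthesis. Release QC covered HPLC radiochemical purity (≥90 %), pH 4.5–7.5, endotoxin, GC residual solvents, sterility and filter integrity.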

[4] = range of sex means from both software versions

TIAC, Heart contents ([1]; M1 (326 MBq)): 0.00354 MBq-h/MBq
TIAC, Heart wall ([1]; M1 (326 MBq)): 0.0301 MBq-h/MBq
TIAC, Kidneys ([1]; M1 (326 MBq)): 0.351 MBq-h/MBq
TIAC, Liver ([1]; M1 (326 MBq)): 0.34 MBq-h/MBq
TIAC, Lungs ([1]; M1 (326 MBq)): 0.322 MBq-h/MBq
TIAC, Pancreas ([1]; M1 (326 MBq)): 0.0022 MBq-h/MBq
TIAC, Remainder ([1]; M1 (326 MBq)): 1.27 MBq-h/MBq
TIAC, Small intestine ([1]; M1 (326 MBq)): 0.161 MBq-h/MBq
TIAC, Spleen ([1]; M1 (326 MBq)): 0.0528 MBq-h/MBq
TIAC, Thymus ([1]; M1 (326 MBq)): 0.00576 MBq-h/MBq
TIAC, Thyroid ([1]; M1 (326 MBq)): 0.0007 MBq-h/MBq
TIAC, Urinary bladder contents ([1]; M1 (326 MBq)): 0.00668 MBq-h/MBq
TIAC, Brain ([1]; M2 (289 MBq)): 0.0531 MBq-h/MBq
TIAC, Gallbladder wall ([1]; M2 (289 MBq)): 0.0017 MBq-h/MBq
TIAC, Heart contents ([1]; M2 (289 MBq)): 0.0248 MBq-h/MBq
TIAC, Heart wall ([1]; M2 (289 MBq)): 0.202 MBq-h/MBq
TIAC, Kidneys ([1]; M2 (289 MBq)): 0.424 MBq-h/MBq
TIAC, Liver ([1]; M2 (289 MBq)): 0.19 MBq-h/MBq
TIAC, Lungs ([1]; M2 (289 MBq)): 0.0012 MBq-h/MBq
TIAC, Pancreas ([1]; M2 (289 MBq)): 0.111 MBq-h/MBq
TIAC, Remainder ([1]; M2 (289 MBq)): 1.37 MBq-h/MBq
TIAC, Small intestine ([1]; M2 (289 MBq)): 0.00196 MBq-h/MBq
TIAC, Spleen ([1]; M2 (289 MBq)): 0.0158 MBq-h/MBq
TIAC, Thymus ([1]; M2 (289 MBq)): 0.0013 MBq-h/MBq
TIAC, Thyroid ([1]; M2 (289 MBq)): 0.00039 MBq-h/MBq
TIAC, Urinary bladder contents ([1]; M2 (289 MBq)): 0.017 MBq-h/MBq
TIAC, Brain ([1]; M3 (70.3 MBq)): 0.0611 MBq-h/MBq
TIAC, Gallbladder wall ([1]; M3 (70.3 MBq)): 0.00199 MBq-h/MBq
TIAC, Heart contents ([1]; M3 (70.3 MBq)): 0.0027 MBq-h/MBq
TIAC, Heart wall ([1]; M3 (70.3 MBq)): 0.0297 MBq-h/MBq
TIAC, Kidneys ([1]; M3 (70.3 MBq)): 0.286 MBq-h/MBq
TIAC, Liver ([1]; M3 (70.3 MBq)): 0.249 MBq-h/MBq
TIAC, Lungs ([1]; M3 (70.3 MBq)): 0.298 MBq-h/MBq
TIAC, Pancreas ([1]; M3 (70.3 MBq)): 0.00353 MBq-h/MBq
TIAC, Remainder ([1]; M3 (70.3 MBq)): 1.29 MBq-h/MBq
TIAC, Small intestine ([1]; M3 (70.3 MBq)): 0.0651 MBq-h/MBq
TIAC, Spleen ([1]; M3 (70.3 MBq)): 0.0218 MBq-h/MBq
TIAC, Thymus ([1]; M3 (70.3 MBq)): 0.00217 MBq-h/MBq
TIAC, Thyroid ([1]; M3 (70.3 MBq)): 0.00057 MBq-h/MBq
TIAC, Urinary bladder contents ([1]; M3 (70.3 MBq)): 0.0429 MBq-h/MBq
TIAC, Brain ([1]; M4 (153 MBq)): 0.078 MBq-h/MBq
TIAC, Gallbladder wall ([1]; M4 (153 MBq)): 0.00356 MBq-h/MBq
TIAC, Heart contents ([1]; M4 (153 MBq)): 0.0033 MBq-h/MBq
TIAC, Heart wall ([1]; M4 (153 MBq)): 0.0276 MBq-h/MBq
TIAC, Kidneys ([1]; M4 (153 MBq)): 0.332 MBq-h/MBq
TIAC, Liver ([1]; M4 (153 MBq)): 0.229 MBq-h/MBq
TIAC, Lungs ([1]; M4 (153 MBq)): 0.214 MBq-h/MBq
TIAC, Pancreas ([1]; M4 (153 MBq)): 0.00723 MBq-h/MBq
TIAC, Remainder ([1]; M4 (153 MBq)): 1.39 MBq-h/MBq
TIAC, Small intestine ([1]; M4 (153 MBq)): 0.12 MBq-h/MBq
TIAC, Spleen ([1]; M4 (153 MBq)): 0.0354 MBq-h/MBq
TIAC, Thymus ([1]; M4 (153 MBq)): 0.00492 MBq-h/MBq
TIAC, Thyroid ([1]; M4 (153 MBq)): 0.00105 MBq-h/MBq
TIAC, Urinary bladder contents ([1]; M4 (153 MBq)): 0.0178 MBq-h/MBq
kidney dose per injected activity used for the limit ([2]; 0.237 mGy/MBq × 211 MBq = 50 mGy): 0.237 mGy/MBq
renal estimated radiation dose ([2]; Males 1–2 and Female 2, 289–355 MBq given): > 50 mSv
ratio of estimated kidney dose to radioactivity given ([2]; Males 1–2 and Female 4): > 0.21 mGy/MBq
critical organ ([2]; highest mean absorbed dose, primary route of elimination): kidneys
estimated absorbed doses, remaining organs and tissues and Effective dose ([2]; organs other than kidneys, liver, small intestine): < 0.035 mGy/MBq
kidneys mean absorbed estimated radiation dose [2, 4]: 0.142 to 0.214 mGy/MBq
liver mean absorbed dose [2, 4]: 0.0392 to 0.0449 mGy/MBq
expiration time after end-of-synthesis (EOS) [3]: 4 h
SMILES: COC(=O)[C@@H](N)CC(=O)Nc1ccc2c(c1)Cc1cc([18F])ccc1-2 [[^18F]RP-115, methyl N^4-(7-[^18F]fluoro-9H-fluoren-2-yl)asparaginate]
adverse events / pharmacological effects (healthy volunteers; 70.3–355 MBq i.v. bolus, n=8, ≤48 h and up to 1 year): no adverse events (AE) or clinically detectable pharmacological effects
tolerability (healthy volunteers; 70.3–355 MBq i.v., n=8, PET-MR scanning protocol): well tolerated
